ChEMBL document CHEMBL2203199, “Heterocycle-functional gramine analogues: solvent- and catalyst-free synthesis and their inhibition activities against cell proliferation” (Eur J Med Chem, 2012)
≈ marks a conversion by molar mass, not a printed value. Calls of active or inactive are those of the source. No cut-off for these calls is given here.

Legend:
BGC-823 [1] = assay: Cytotoxicity against human BGC823 cells after 72 hrs by MTT assay; type: functional, cell-based; conditions: for IC50: Homo sapiens, BGC-823, 72 h
Procedure, shortened: (§1)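 Cells seeded at 2 × 10⁴ per well and grown to subconfluence before treatment. MTT (5 mg/mL stock in PBS) added, then 4 h incubation for formazan formation. Formazan dissolved in DMSO and absorbance read at 570 nm. IC50 determined from concentration-dependent inhibition. Assays run in triplicate across three independent experiments, reported as mean ± S.D.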

SGC-7901 [2] = assay: Cytotoxicity against human SGC7901 cells after 72 hrs by MTT assay; type: functional, cell-based; conditions: for IC50: Homo sapiens, SGC-7901, 72 h; procedure, shortened: as §1
SGC-7901 [3] = assay: Cytotoxicity against human SGC7901 cells assessed as growth inhibition at 40 ug/mL after 72 hrs by MTT assay; type: functional; conditions: SGC-7901, 72 h, read-out: GI
Procedure, shortened: (§2)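 Growth inhibition by MTT after seeding at 2 × 10⁴ cells per well and growth to subconfluence, with 5-FU as positive control. MTT stock 5 mg/mL in PBS, 4 h formazan formation, then DMSO solubilisation and A570 read. Triplicate wells, three independent experiments, mean ± S.D.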

NCI-H460 [4] = assay: Cytotoxicity against human NCI-H460 cells assessed as growth inhibition at 40 ug/mL after 72 hrs by MTT assay; type: functional; conditions: NCI-H460, 72 h, read-out: GI; procedure, shortened: as §2
BGC-823 [5] = assay: Cytotoxicity against human BGC823 cells assessed as growth inhibition at 40 ug/mL after 72 hrs by MTT assay; type: functional; conditions: BGC-823, 72 h, read-out: GI; procedure, shortened: as §2
HepG2 [6] = assay: Cytotoxicity against human HepG2 cells after 72 hrs by MTT assay; type: functional, cell-based; conditions: for IC50: Homo sapiens, HepG2, 72 h; procedure, shortened: as §1
HepG2 [7] = assay: Cytotoxicity against human HepG2 cells assessed as growth inhibition at 40 ug/mL after 72 hrs by MTT assay; type: functional; conditions: HepG2, 72 h, read-out: GI; procedure, shortened: as §2
NCI-H460 [8] = assay: Cytotoxicity against human NCI-H460 cells after 72 hrs by MTT assay; type: functional, cell-based; conditions: for IC50: Homo sapiens, NCI-H460, 72 h; procedure, shortened: as §1
SGC-7901 [9] = assay: Cytotoxicity against human SGC7901 cells assessed as change in cell morphology at 20 ug/mL after 48 hrs by inverted microscopy; type: functional, cell-based
NCI-H460 [10] = assay: Cytotoxicity against human NCI-H460 cells assessed as change in cell morphology at 20 ug/mL after 48 hrs by inverted microscopy; type: functional, cell-based

| SMILES | IC50 (BGC-823 [1]) [µg/mL] | IC50 (SGC-7901 [2]) [µg/mL] | inhibition of growth at 40 µg/mL (SGC-7901 [3]) [%] | inhibition of growth at 40 µg/mL (NCI-H460 [4]) [%] | inhibition of growth at 40 µg/mL (BGC-823 [5]) [%] | IC50 (HepG2 [6]) [µg/mL] | inhibition of growth at 40 µg/mL (HepG2 [7]) [%] | IC50 (NCI-H460 [8]) [µg/mL] | Activity (BGC-823 [1]) | Activity (HepG2 [6]) | Activity (SGC-7901 [9]) | Activity (NCI-H460 [10]) | growth inhibition (GI) (BGC-823 [1]) [%] | growth inhibition (GI) (SGC-7901 [2]) [%] | growth inhibition (GI) (HepG2 [6]) [%] | growth inhibition (GI) (NCI-H460 [8]) [%] |
| --- | --- | --- | --- | --- | --- | --- | --- | --- | --- | --- | --- | --- | --- | --- | --- | --- |
| Fc1ccc(C(Nc2ccccn2)c2c[nH]c3ccccc23)cc1 (centres undefined) | 21.8 (≈ 68.7 µM) | 21.5 (≈ 67.7 µM) | 71.4 | 71.4 | 71.4 | 23 (≈ 72.5 µM) | 71.4 | 24 (≈ 75.6 µM) |  |  |  |  |  |  |  |  |
| Fc1ccccc1C(Nc1nc2ccccc2s1)c1c[nH]c2ccccc12 (centres undefined) | 8.1 (≈ 21.7 µM) | 9.4 (≈ 25.2 µM) |  |  |  | 7 (≈ 18.7 µM) |  | 12.1 (≈ 32.4 µM) | Dose-dependent effect | Dose-dependent effect |  |  |  |  |  |  |
| Fc1ccc(C(c2c[nH]c3ccccc23)n2cncn2)cc1 (centres undefined) | 10.3 (≈ 35.2 µM) | 8.2 (≈ 28.1 µM) |  |  |  | 8.4 (≈ 28.7 µM) |  | 10.7 (≈ 36.6 µM) | Dose-dependent effect | Dose-dependent effect |  |  |  |  |  |  |
| c1ccc(NC(c2ccccn2)c2c[nH]c3ccccc23)nc1 (centres undefined) | 46.9 (≈ 156 µM) | 51.4 (≈ 171 µM) |  |  |  | > 100 |  | > 100 |  |  |  |  |  |  |  |  |
| Cn1cc(C(Nc2ccccn2)c2ccc(C(F)(F)F)cc2)c2ccccc21 (centres undefined) | 16.8 (≈ 44 µM) | 13.8 (≈ 36.2 µM) | 71.4 | 71.4 | 71.4 | 12.9 (≈ 33.8 µM) | 71.4 | 16 (≈ 42 µM) |  |  |  |  |  |  |  |  |
| c1ccc(C(Nc2ccccn2)c2c[nH]c3ccccc23)cc1 (centres undefined) | 29.4 (≈ 98.2 µM) | 24.9 (≈ 83.2 µM) |  |  |  | 27.6 (≈ 92.2 µM) |  | 35.3 (≈ 118 µM) |  |  |  |  |  |  |  |  |
| Cn1cc(C(Nc2ccccn2)c2ccncc2)c2ccccc21 (centres undefined) | 47.1 (≈ 150 µM) | 37.9 (≈ 121 µM) |  |  |  | 42.5 (≈ 135 µM) |  | 56 (≈ 178 µM) |  |  |  |  |  |  |  |  |
| Clc1ccccc1C(Nc1ccccn1)c1c[nH]c2ccccc12 (centres undefined) | 22.7 (≈ 68 µM) | 14.9 (≈ 44.6 µM) | 71.4 | 71.4 | 71.4 | 13.1 (≈ 39.2 µM) | 71.4 | 12.2 (≈ 36.5 µM) |  |  | Active | Active |  |  |  |  |
| Cn1cc(C(Nc2ccccn2)c2ccccc2Cl)c2ccccc21 (centres undefined) | 39.2 (≈ 113 µM) | 27.1 (≈ 77.9 µM) |  |  |  | 26.5 (≈ 76.2 µM) |  | 66.7 (≈ 192 µM) |  |  |  |  |  |  |  |  |
| CN(C)Cc1c[nH]c2ccccc12 [GRAMINE] | 62.8 (≈ 360 µM) | 77.3 (≈ 444 µM) |  |  |  | > 100 |  | 74.5 (≈ 428 µM) |  |  |  |  |  |  |  |  |
| Cn1cc(C(Nc2ccccn2)c2ccc(Cl)cc2)c2ccccc21 (centres undefined) | 30.8 (≈ 88.5 µM) | 25 (≈ 71.9 µM) | 70.8 |  |  | 25.5 (≈ 73.3 µM) | 73.6 | 32.1 (≈ 92.3 µM) |  |  |  |  |  |  |  |  |
| Cn1cc(C(Nc2ccccn2)c2ccccn2)c2ccccc21 (centres undefined) | > 100 | > 100 |  |  |  | > 100 |  | > 100 |  |  |  |  |  |  |  |  |
| Cn1cc(C(Nc2nc3ccccc3s2)c2ccccc2F)c2ccccc21 (centres undefined) | > 100 | > 100 |  |  |  | > 100 |  | > 100 |  |  |  |  |  |  |  |  |
| c1ccc(NC(c2ccncc2)c2c[nH]c3ccccc23)nc1 (centres undefined) | > 100 | > 100 |  |  |  | > 100 |  | > 100 |  |  |  |  |  |  |  |  |
| Clc1ccccc1C(Nc1nc2ccccc2s1)c1c[nH]c2ccccc12 (centres undefined) | 8.1 (≈ 20.8 µM) | 10.5 (≈ 26.9 µM) |  |  |  | 9 (≈ 23.1 µM) |  | 13.2 (≈ 33.9 µM) |  |  | Active | Active |  |  |  |  |
| Cn1cc(C(Nc2ccccn2)c2ccc(F)cc2)c2ccccc21 (centres undefined) | 51.6 (≈ 156 µM) | 51.9 (≈ 157 µM) |  |  |  | 38.6 (≈ 116 µM) |  | 49.1 (≈ 148 µM) |  |  |  |  |  |  |  |  |
| Fc1ccccc1C(Nc1ccccn1)c1c[nH]c2ccccc12 (centres undefined) | 37.6 (≈ 118 µM) | 24.5 (≈ 77.2 µM) | 71.4 | 71.4 | 71.4 | 28.7 (≈ 90.4 µM) | 71.4 | 24.9 (≈ 78.5 µM) |  |  |  |  |  |  |  |  |
| FC(F)(F)c1ccc(C(Nc2ccccn2)c2c[nH]c3ccccc23)cc1 (centres undefined) | 10.1 (≈ 27.5 µM) | 13.5 (≈ 36.7 µM) | 71.4 | 71.4 | 71.4 | 12.1 (≈ 32.9 µM) | 71.4 | 8.6 (≈ 23.4 µM) |  |  | Active | Active |  |  |  |  |
| Fc1ccc(C(c2c[nH]c3ccccc23)n2cccn2)cc1 (centres undefined) | 5.7 (≈ 19.6 µM) | 8.5 (≈ 29.2 µM) |  |  |  | 8 (≈ 27.5 µM) |  | 8.5 (≈ 29.2 µM) | Dose-dependent effect | Dose-dependent effect | Active | Active |  |  |  |  |
| Clc1ccc(C(Nc2ccccn2)c2c[nH]c3ccccc23)cc1 (centres undefined) | 22.8 (≈ 68.3 µM) | 19.2 (≈ 57.5 µM) | 71.4 | 71.4 | 71.4 | 18.6 (≈ 55.7 µM) | 71.4 | 17.4 (≈ 52.1 µM) |  |  |  |  |  |  |  |  |
| O=c1[nH]cc(F)c(=O)[nH]1 [FLUOROURACIL] | 8.2 (≈ 63 µM) | 8.7 (≈ 66.9 µM) |  |  |  | 9.3 (≈ 71.5 µM) |  | 7.2 (≈ 55.4 µM) | Dose-dependent effect | Dose-dependent effect |  |  | 66.8 | 66.8 | 66.8 | 66.8 |
| Cn1cc(C(Nc2ccccn2)c2ccccc2F)c2ccccc21 (centres undefined) | 64.2 (≈ 194 µM) | 86.2 (≈ 260 µM) |  |  |  | 43.2 (≈ 130 µM) |  | 92.6 (≈ 279 µM) |  |  |  |  |  |  |  |  |
